Published values of several laboratories.
Lines come from different studies, so protocols differ.
Target: Tyrosine-protein kinase receptor UFO (AXL, Homo sapiens, UniProt P30530)
One construct used (P30530 26-894): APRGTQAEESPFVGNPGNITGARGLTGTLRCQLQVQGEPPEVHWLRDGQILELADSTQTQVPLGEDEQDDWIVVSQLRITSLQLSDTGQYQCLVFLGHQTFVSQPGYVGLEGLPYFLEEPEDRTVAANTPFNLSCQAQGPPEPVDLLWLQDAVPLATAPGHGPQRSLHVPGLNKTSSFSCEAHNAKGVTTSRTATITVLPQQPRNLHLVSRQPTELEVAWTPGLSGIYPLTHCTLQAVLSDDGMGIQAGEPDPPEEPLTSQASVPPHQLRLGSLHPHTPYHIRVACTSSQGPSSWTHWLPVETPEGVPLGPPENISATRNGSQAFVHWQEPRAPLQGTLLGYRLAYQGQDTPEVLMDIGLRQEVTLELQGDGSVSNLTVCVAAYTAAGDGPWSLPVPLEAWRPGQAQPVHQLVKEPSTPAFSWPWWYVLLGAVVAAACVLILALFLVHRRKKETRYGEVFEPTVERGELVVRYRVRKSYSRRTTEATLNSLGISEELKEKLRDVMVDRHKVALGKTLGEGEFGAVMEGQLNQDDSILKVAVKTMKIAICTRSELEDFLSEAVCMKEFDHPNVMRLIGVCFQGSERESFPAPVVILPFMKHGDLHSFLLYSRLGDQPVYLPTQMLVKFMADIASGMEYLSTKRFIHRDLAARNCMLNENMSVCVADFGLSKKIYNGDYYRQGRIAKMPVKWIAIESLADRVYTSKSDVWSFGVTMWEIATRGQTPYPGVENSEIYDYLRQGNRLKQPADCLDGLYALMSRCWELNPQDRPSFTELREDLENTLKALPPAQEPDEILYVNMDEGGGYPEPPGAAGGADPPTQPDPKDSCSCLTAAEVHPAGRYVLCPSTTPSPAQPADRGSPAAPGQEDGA

CC1CCCN1c1nccc(-c2cnn3ncccc23)n1 (stereo not drawn)  remaining binding (binding; 1 µM): 100%
C[C@@H](c1ccc(-n2cnc3c(N)ncnc32)cc1)N1CCc2nn(C)c(Cc3ccccc3)c2C1=O  remaining binding (binding, competition with immobilised ligand; 0.1 µM): 100%
COc1cnc(Nc2cccc(S(N)(=O)=O)c2)nc1N1CCN(c2ccccc2)CC1  remaining binding (binding, competition with immobilised ligand; 1 µM): 68%
CN(CCCC(F)(F)F)c1nccc(-c2cnn3ncccc23)n1  remaining binding (binding; 1 µM): 75%
CN([C@@H]1CCc2c(CC(=O)O)c3cc(S(C)(=O)=O)ccc3n2C1)S(=O)(=O)c1ccc(F)cc1  remaining binding (cell-free assay, competition with immobilised ligand; 1 µM): 100%
CCN1CCN(Cc2ccc(C(=O)Nc3ccc(C)c(Oc4ccc5c(c4)CC(=O)N5)c3)cc2C(F)(F)F)CC1  remaining binding (binding, competition with immobilised ligand; 1 µM): 98%
O=C(c1ccc(Nc2nccc(-c3cc4ccccc4s3)n2)cc1)N1CCC(N2CCCC2)CC1  remaining binding (binding, competition with immobilised ligand; 1 µM): 33%
CO[C@@H](C)c1c(Nc2ccc([C@@H](N(C)C(=O)C3CCS(=O)(=O)CC3)C(F)(F)F)cc2)cnc2cc(Cl)nn12  remaining binding (cell-free assay, competition with immobilised ligand; 1 µM): 77%
C[C@@H]1CCN(c2nccc(-c3cnn4ncccc34)n2)C1  remaining binding (binding; 1 µM): 86%
O=C(c1ccc(Nc2ncc(Cl)c(-c3ccc(Cl)s3)n2)cc1)N1CCC(N2CCCC2)CC1  remaining binding (binding, competition with immobilised ligand; 1 µM): 28%
N[C@H]1CCN(c2nccc(-c3cnn4ncccc34)n2)C1  remaining binding (binding; 1 µM): 97%
c1ccc(N2CCN(Cc3nc4ccccc4[nH]3)CC2)nc1  remaining binding (binding, competition with immobilised ligand; 1 µM): 100%
c1cnn2ncc(-c3ccnc(N4CCC45COC5)n3)c2c1  remaining binding (binding; 1 µM): 74%
FC(F)(F)Oc1cccc(-c2cnc3ccc(-c4ccncc4)nn23)c1  remaining binding (cell-free assay, competition with immobilised ligand; 5 µM): 74%
N#Cc1ccccc1CSc1nnc2c(n1)[nH]c1ccccc12  remaining binding (binding, competition with immobilised ligand; 10 µM): 65%
C[C@H](c1ccc(F)cc1)N(Cc1cccc(C(=O)O)c1)C(=O)c1cnc2ccccc2c1  remaining binding (cell-free assay, competition with immobilised ligand; 1 µM): 100%
O=C(Nc1c[nH]nc1C(=O)NC1CCNCC1)c1cc(F)cc(F)c1  remaining binding (binding, competition with immobilised ligand; 1 µM): 100%
C[C@@H](c1cccc(C#N)c1)n1cc(Cl)cc(C(N)=O)c1=N  remaining binding (cell-free assay, competition with immobilised ligand; 1 µM): 100%
C[C@@H]1CN(c2ccc3ncc(-c4ccc5[nH]nc(C6CC6)c5c4)n3n2)C[C@H](C)O1  remaining binding (binding, competition with immobilised ligand; 50 nM): 95%
Cc1cnc(Nc2ccc(C(=O)N3CCC(N4CCCC4)CC3)cc2)nc1-c1cc2ccccc2s1  remaining binding (binding, competition with immobilised ligand; 1 µM): 1%
NS(=O)(=O)c1cc(NC(=O)C2(c3ccccc3Cl)CC2)ccc1Oc1cccc(Cl)c1  remaining binding (cell-free assay, competition with immobilised ligand; 1 µM): 89%
CN(C)c1nccc(-c2cnc3ncccn23)n1  remaining binding (binding; 1 µM): 100%
CNC(=O)[C@@H]1CC[C@@H](n2c(-c3ccc4cnccc4c3)nc3ccc(C(=O)NCc4cccc(C(N)=O)c4)cc32)C1  remaining binding (binding, competition with immobilised ligand; 1 µM): 99%
CCOC(=O)c1cc2cc(-c3cc(C(=O)NCc4ccc(C(=O)O)cc4)nn3C)ccc2[nH]1  remaining binding (cell-free assay, competition with immobilised ligand; 0.1 µM): 89%
